Measurements from different studies.
Cnr2: Cannabinoid receptor 2 (Cnr2, Mus musculus, UniProt P47936)
SLCO1B3: Solute carrier organic anion transporter family member 1B3 (SLCO1B3, Homo sapiens, UniProt Q9NPD5)
G protein-coupled receptor 88: G protein-coupled receptor 88 (Homo sapiens, UniProt Q9GZN0)

`Cc1c(C(=O)c2cccc3ccccc23)c2cccc3c2n1[C@H](CN1CCOCC1)CO3` has a Ki of 0.0058 µM (Cnr2; ligand displacement, radioligand; cell membranes).
For `CCOC(=O)c1cncn1[C@H](C)c1ccccc1`, the IC50 was over 100 µM (SLCO1B3; transporter uptake, inhibitor, fluorescence; CHO; 30 min, pH 7.4).
With `CCCCOc1ccc([C@@H](CO)C(=O)N[C@H](C)c2ccccc2)cc1` the EC50 was 5.13 µM (G protein-coupled receptor 88; cAMP, agonist, TR-FRET).
`CCCCCCC(C)(C)c1cc(O)c2c(c1)OC(C)(C)[C@@H]1CC=C(C)C[C@@H]21` gave a Ki of 0.0014 µM (Cnr2; ligand displacement, radioligand; cell membranes).
The IC50 of `O=C[C@H](C[C@@H]1CCNC1=O)NC(=O)[C@H](CC1CCCCC1)NC(=O)c1cc2ccccc2[nH]1` is reported as 0.00021 µM (Procathepsin L (CTSL, Homo sapiens, UniProt P07711); enzyme activity, inhibitor).
`O=c1[nH]c2ccccc2n1C1CCN(CCCC(c2ccc(F)cc2)c2ccc(F)cc2)CC1` has an IC50 of 75.1 µM (Signal transducer and activator of transcription 5B, SH2 (STAT5B, Homo sapiens, UniProt P51692); protein-protein interaction, inhibitor, FP).
`CCCCCOc1ccc([C@@H](CO)C(=O)N[C@H](C)c2ccccc2)cc1` has an EC50 of 3.24 µM (G protein-coupled receptor 88; cAMP, agonist, TR-FRET).
With `OCCCCO` the IC50 was 5800 µM (Cytochrome P450 2E1 (Cyp2e1, Rattus norvegicus, UniProt P05182); enzyme activity, inhibitor; Fischer 344 rat, liver microsomes; 30 min).
`CC(C)(C)[C@H](NC(=O)C(F)(F)F)C(=O)N1C[C@H]2[C@@H]([C@H]1C(=O)N[C@H](C#N)C[C@@H]1CCNC1=O)C2(C)C` gave a Ki of 283 µM (SLCO1B3; transporter uptake, inhibitor).
